SMILES strings stand for the structures.

One test addresses T1, fumarase (FH) (Homo sapiens, UniProt P07954).
T1 sequence (P07954 45-510): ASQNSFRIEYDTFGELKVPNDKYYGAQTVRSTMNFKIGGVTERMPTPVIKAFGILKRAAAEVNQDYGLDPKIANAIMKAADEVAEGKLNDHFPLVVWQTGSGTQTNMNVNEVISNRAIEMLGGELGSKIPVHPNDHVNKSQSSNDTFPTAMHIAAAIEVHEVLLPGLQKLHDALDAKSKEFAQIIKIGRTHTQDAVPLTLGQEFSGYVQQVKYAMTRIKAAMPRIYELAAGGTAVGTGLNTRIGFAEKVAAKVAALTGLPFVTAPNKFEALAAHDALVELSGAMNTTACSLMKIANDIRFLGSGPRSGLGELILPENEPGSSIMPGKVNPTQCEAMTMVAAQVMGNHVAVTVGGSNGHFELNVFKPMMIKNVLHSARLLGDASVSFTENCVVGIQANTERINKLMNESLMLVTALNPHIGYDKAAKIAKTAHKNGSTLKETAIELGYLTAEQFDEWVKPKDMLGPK
Kind of test: MIDAS protein-metabolite interaction screen. It counts as binding. Particulars: significant PMI Q < 0.01. A digest of the protocol: (§1)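 Purified protein is separated from a defined metabolite library by a semipermeable dialysis membrane that passes metabolites but not protein, then incubated to relative equilibrium. Protein is denatured and removed. Metabolites in both chambers are quantified by flow injection analysis–MS, with methods optimized for each pool. The between-chamber fold change is normalized and corrected for nonspecific interactions.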

Test [1] concerns the target T2, fumarase (Homo sapiens, UniProt P07954).
T2 sequence (P07954 45-510): T1 sequence (P07954 45-510)
Nature of the test: Differential scanning fluorimetry. The test is classed as binding.

Test [2] has as its target T2, fumarase. Nature of the test: Fumarase kinetic assays. It counts as biochemical.
In test [3] the target is T3, ENO1 (Homo sapiens, UniProt P06733). Kind of test: MIDAS protein-metabolite interaction screen. It counts as binding. Particulars: significant PMI Q < 0.01. A digest of the protocol:
as §1

The target of test [4] is T4, ENO2 (Homo sapiens, UniProt P09104). Nature of the test: MIDAS protein-metabolite interaction screen. It counts as binding. Conditions: significant PMI Q < 0.01. A digest of the protocol: as §1
T4 sequence (P09104 whole entry): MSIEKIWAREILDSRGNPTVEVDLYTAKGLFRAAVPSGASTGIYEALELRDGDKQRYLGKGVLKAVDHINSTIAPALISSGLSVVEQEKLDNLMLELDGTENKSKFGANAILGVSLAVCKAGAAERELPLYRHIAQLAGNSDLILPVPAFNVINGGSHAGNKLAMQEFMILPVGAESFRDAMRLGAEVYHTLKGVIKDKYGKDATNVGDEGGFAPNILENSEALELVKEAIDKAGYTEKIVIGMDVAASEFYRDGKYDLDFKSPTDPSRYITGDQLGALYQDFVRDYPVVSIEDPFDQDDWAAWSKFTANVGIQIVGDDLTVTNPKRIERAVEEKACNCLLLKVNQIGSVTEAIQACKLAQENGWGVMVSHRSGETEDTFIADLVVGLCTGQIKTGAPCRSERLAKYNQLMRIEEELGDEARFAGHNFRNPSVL
Test [5] addresses T3, ENO1. Nature of the test: Differential scanning fluorimetry. The test is classed as binding. For orientation: DSF heats the sample and reads unfolding from a dye or from intrinsic fluorescence.
Test [6] deals with T4, ENO2. Nature of the test: Differential scanning fluorimetry. The test is classed as binding.
A further test has as its system enolase. Nature of the test: In vitro enolase activity. The test is classed as biochemical, human.

T3 sequence (P06733 whole entry): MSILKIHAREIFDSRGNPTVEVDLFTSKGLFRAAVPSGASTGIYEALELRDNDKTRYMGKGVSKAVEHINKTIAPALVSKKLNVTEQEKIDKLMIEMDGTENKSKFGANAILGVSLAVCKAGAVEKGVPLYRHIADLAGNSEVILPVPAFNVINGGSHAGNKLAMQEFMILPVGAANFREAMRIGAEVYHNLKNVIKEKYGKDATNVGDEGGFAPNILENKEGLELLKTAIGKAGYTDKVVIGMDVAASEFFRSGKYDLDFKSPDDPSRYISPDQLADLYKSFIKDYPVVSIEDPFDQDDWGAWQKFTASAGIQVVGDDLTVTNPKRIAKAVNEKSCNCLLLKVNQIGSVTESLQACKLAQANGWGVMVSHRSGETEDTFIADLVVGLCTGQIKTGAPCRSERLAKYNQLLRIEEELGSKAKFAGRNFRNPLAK

Take `NC(CP(=O)(O)O)C(=O)O` (centres unmarked) [AP-3, 2-amino-3-phosphonopropionic acid]: at fumarase (FH), the MIDAS protein-metabolite interaction result is given as “putative interactor”. On fumarase [1], the Kd (commonly a measure of binding affinity in units of concentration) was 980 µM. In addition, the “inhibition of fumarase, mode” value against fumarase [2] is recorded as “competitively inhibited”.

`N[C@@H](COP(=O)(O)O)C(=O)O` [pSer, phosphoserine]: the MIDAS protein-metabolite interaction entry on ENO1 [3] and on ENO2 [4] was “most enriched metabolite” throughout. Further, the Kd is 1380 µM on ENO1 [5] and 1150 µM at ENO2 [6]. Besides, the “inhibition of in vitro enolase activity” value with enolase was “only weakly inhibited”.

Source of the values: article PMC10262665 (Science (New York, N.Y.), 2023).
